Data as given in ChEMBL document CHEMBL1949523, “Synthesis and evaluation of aza-peptidyl inhibitors of the lysosomal asparaginyl endopeptidase, legumain” (Bioorg Med Chem Lett, 2012).
Activity calls are given as the source filed them. The calls are words filed in the database; no cut-off is given here.

How the values were obtained:
Legumain = target: T1, Legumain (Mus musculus, UniProt O89017); test: Inhibition of mouse recombinant legumain using Cbz-Ala-Ala-Asn-AMC as substrate measured every 30 secs for 2.5 hrs by fluorimetry
T1 sequence (O89017 whole entry): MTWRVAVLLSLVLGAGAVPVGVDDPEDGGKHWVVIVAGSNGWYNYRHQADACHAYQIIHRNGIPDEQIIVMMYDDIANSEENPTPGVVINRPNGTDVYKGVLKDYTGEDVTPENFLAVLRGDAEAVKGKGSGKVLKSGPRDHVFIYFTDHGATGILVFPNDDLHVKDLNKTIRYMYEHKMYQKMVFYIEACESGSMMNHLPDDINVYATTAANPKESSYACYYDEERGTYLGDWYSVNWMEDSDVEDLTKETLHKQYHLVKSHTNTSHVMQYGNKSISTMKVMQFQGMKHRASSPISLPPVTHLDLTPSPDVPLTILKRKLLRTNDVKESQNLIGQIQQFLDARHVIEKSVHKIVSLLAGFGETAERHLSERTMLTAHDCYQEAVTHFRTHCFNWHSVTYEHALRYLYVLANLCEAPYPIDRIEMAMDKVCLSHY

[1] = Inhibition of cathepsin L using Cbz-Phe-Arg-AMC as substrate measured every 30 secs for 2.5 hrs by fluorimetry
Legumain (Mus musculus) = target: T2, Legumain (Mus musculus) (UniProt O89017); test: Binding affinity to legumain in mouse RAW264.7 cells at 0.1 to 10 uM after 60 mins by SDS-PAGE analysis; assay type: cell-based
T2 sequence (whole entry): T1 sequence (O89017 whole entry)
Summary of the method: (§1)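 RAW 264.7 macrophages incubated with Cy5-labeled probes for 60 min across a concentration range. Cells lysed hypotonically, labeled proteins resolved on 12.5% SDS-PAGE, detected by in-gel fluorescence scanning.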

[2] = target: Cathepsin B (Mus musculus) (UniProt P10605); test: Binding affinity to cathepsin B in mouse RAW264.7 cells at 10 uM after 60 mins by SDS-PAGE analysis; assay type: cell-based; summary of the method: as §1
[3] = target: T3, Pro-cathepsin H (Mus musculus) (UniProt P49935); test: Binding affinity to cathepsin H in mouse RAW264.7 cells at 10 uM after 60 mins by SDS-PAGE analysis; assay type: cell-based; summary of the method: as §1
T3 sequence (whole entry): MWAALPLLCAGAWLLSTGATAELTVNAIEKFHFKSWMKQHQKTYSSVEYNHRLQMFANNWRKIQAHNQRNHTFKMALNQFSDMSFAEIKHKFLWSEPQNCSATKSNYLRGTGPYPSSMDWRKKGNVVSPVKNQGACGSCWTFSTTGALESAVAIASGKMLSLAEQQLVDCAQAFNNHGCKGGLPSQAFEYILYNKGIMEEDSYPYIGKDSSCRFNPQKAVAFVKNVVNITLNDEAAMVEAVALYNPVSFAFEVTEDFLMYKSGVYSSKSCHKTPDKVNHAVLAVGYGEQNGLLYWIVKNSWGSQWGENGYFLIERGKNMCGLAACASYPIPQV

Chain of Cathepsin B (Mus musculus) (P10605 80-333 limits assumed): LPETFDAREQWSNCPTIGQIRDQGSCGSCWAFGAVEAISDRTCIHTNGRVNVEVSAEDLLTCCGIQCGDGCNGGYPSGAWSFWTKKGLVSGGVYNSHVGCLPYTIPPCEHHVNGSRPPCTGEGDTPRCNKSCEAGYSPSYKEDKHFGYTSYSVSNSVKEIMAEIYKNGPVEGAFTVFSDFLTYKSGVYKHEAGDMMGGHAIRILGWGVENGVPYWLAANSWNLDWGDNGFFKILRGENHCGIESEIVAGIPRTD

C#CC[C@H](NC(C)=O)C(=O)N1CCC[C@H]1C(=O)NN(CC(N)=O)C(=O)C1OC1C(=O)OCC (some centres not stated)
IC50 (Legumain): 0.0086 µM
IC50 [1]: 358 µM

CCOC(=O)/C=C/C(=O)N(CC(N)=O)NC(=O)[C@@H]1CCCN1C(=O)[C@H](CC)NC(=O)CCCCCNC(=O)CCCCCN1/C(=C/C=C/C=C/C2=[N+](CC)c3ccc(S(=O)(=O)O)cc3C2(C)C)C(C)(C)c2cc(S(=O)(=O)[O-])ccc21
Activity (Legumain (Mus musculus)): Active

CCOC(=O)C1OC1C(=O)N(CC(N)=O)NC(=O)[C@@H]1CCCN1C(C)=O (some centres not stated)
IC50 (Legumain): 0.0093 µM
IC50 [1]: 370 µM

CCOC(=O)C1OC1C(=O)N(CC(N)=O)NC(=O)[C@@H]1CCCN1C(=O)[C@H](CC)NC(C)=O (some centres not stated)
IC50 (Legumain): 0.0081 µM
IC50 [1]: 890 µM

CCOC(=O)/C=C/C(=O)N(CC(N)=O)NC(=O)[C@@H]1CCCN1C(=O)[C@@H]1Cc2ccccc2CN1C(C)=O
IC50 (Legumain): > 1 µM

CCOC(=O)[C@@H]1O[C@H]1C(=O)N(CC(N)=O)NC(=O)[C@@H]1CCCN1C(=O)C1(NC(=O)CCCCCNC(=O)CCCCCN2/C(=C/C=C/C=C/C3=[N+](CC)c4ccc(S(=O)(=O)O)cc4C3(C)C)C(C)(C)c3cc(S(=O)(=O)[O-])ccc32)CC1
Activity [2]: Active
Activity (Legumain (Mus musculus)): Active
Activity [3]: Active

CCOC(=O)/C=C/C(=O)N(CC(N)=O)NC(=O)[C@@H]1CCCN1C(=O)C1(NC(C)=O)CC1
IC50 (Legumain): 0.0093 µM
IC50 [1]: > 1000 µM

CCOC(=O)/C=C/C(=O)N(CC(N)=O)NC(=O)[C@@H]1CCCN1C(=O)c1cccc(NC(C)=O)c1
IC50 (Legumain): > 1 µM

CCOC(=O)C1OC1C(=O)N(CC(N)=O)NC(=O)[C@@H]1CCCN1C(=O)CCCCCNC(=O)CCCCCN1/C(=C/C=C/C=C/C2=[N+](CC)c3ccc(S(=O)(=O)O)cc3C2(C)C)C(C)(C)c2cc(S(=O)(=O)[O-])ccc21 (some centres not stated)
Activity [2]: Active
Activity (Legumain (Mus musculus)): Active
Activity [3]: Active

CCOC(=O)/C=C/C(=O)N(CC(N)=O)NC(=O)[C@@H]1CCCN1C(=O)CCCCCNC(=O)CCCCCN1/C(=C/C=C/C=C/CC2=[N+](CC)c3ccc(S(=O)(=O)O)cc3C2(C)C)C(C)(C)c2cc(S(=O)(=O)[O-])ccc21
Activity (Legumain (Mus musculus)): Active

C/C=C(\NC(C)=O)C(=O)N1CCC[C@H]1C(=O)NN(CC(N)=O)C(=O)/C=C/C(=O)OCC
IC50 (Legumain): 0.141 µM

CCOC(=O)/C=C/C(=O)N(CC(N)=O)NC(=O)[C@@H]1CCCN1C(=O)C(NC(C)=O)=C(C)C
IC50 (Legumain): 0.148 µM

CCOC(=O)/C=C/C(=O)N(CC(N)=O)NC(=O)[C@@H]1CCCN1C(=O)c1ccc(CNC(C)=O)cc1
IC50 (Legumain): 0.267 µM

CCOC(=O)C1OC1C(=O)N(CC(N)=O)NC(=O)[C@@H]1CCCN1C(=O)C1(NC(C)=O)CC1 (some centres not stated)
IC50 (Legumain): 0.0044 µM
IC50 [1]: 106 µM

CCOC(=O)/C=C/C(=O)N(CC(N)=O)NC(=O)[C@@H]1CCCN1C(=O)[C@H]1CSCN1C(C)=O
IC50 (Legumain): 0.167 µM

CCOC(=O)/C=C/C(=O)N(CC(N)=O)NC(=O)[C@@H]1CCCN1C(=O)[C@H](CC)NC(C)=O
IC50 (Legumain): 0.0065 µM
IC50 [1]: 964 µM

CCOC(=O)/C=C/C(=O)N(CC(N)=O)NC(=O)[C@@H]1CCCN1C(=O)C(C)(C)NC(C)=O
IC50 (Legumain): 0.198 µM

CCOC(=O)/C=C/C(=O)N(CC(N)=O)NC(=O)[C@@H]1CCCN1C(=O)[C@H](Cc1ccc(O)c([N+](=O)[O-])c1)NC(C)=O
IC50 (Legumain): > 1 µM

C#CC[C@H](NC(C)=O)C(=O)N1CCC[C@H]1C(=O)NN(CC(N)=O)C(=O)/C=C/C(=O)OCC
IC50 (Legumain): 0.017 µM
IC50 [1]: 855 µM

CCOC(=O)/C=C/C(=O)N(CC(N)=O)NC(=O)[C@@H]1CCCN1C(C)=O
IC50 (Legumain): 0.0083 µM
IC50 [1]: > 1000 µM
